Reference: ChEMBL document CHEMBL1143393, “Indene-based scaffolds. 2. An indole-indene switch: discovery of novel indenylsulfonamides as 5-HT6 serotonin receptor agonists” (J Med Chem, 2009)

Experiments:
[1] = biological target: T1, 5-hydroxytryptamine receptor 6 (Homo sapiens, UniProt P50406); assay: Displacement of [3H]LSD from human 5HT6 receptor expressed in HEK293 cells at 100 uM by liquid scintillation counting; assay type: cell-based
[2] = biological target: T1, 5-hydroxytryptamine receptor 6; assay: Agonist activity at human 5HT6 receptor expressed in HEK293F cells assessed as stimulation of cAMP level after 30 mins by HTRF assay […]; assay type: functional, cell-based
Outline: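 HEK293F cells stably expressing human 5-HT6 were held overnight in serum-free medium, then 20000 cells/well were placed in Ham's F12 with 1 mM IBMX and 20 µM pargyline. Compound or vehicle was added for 30 min at 37 °C. Results were given as Emax and EC50.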

[3] = biological target: T1, 5-hydroxytryptamine receptor 6; assay: Displacement of [3H]LSD from human 5HT6 receptor expressed in HEK293 cells by liquid scintillation counting; assay type: cell-based
Outline: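 Bound ligand was collected on polyethylenimine-pretreated glass fiber filters, washed with 50 mM Tris-Cl pH 7.4, and counted by liquid scintillation. Nonspecific binding was defined with 100 µM serotonin. Triplicate points. IC50 came from linear regression, and Ki was derived by Cheng-Prusoff.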

[4] = biological target: T2, Alpha-2A adrenergic receptor (Homo sapiens, UniProt P08913); assay: Inhibition of human adrenergic alpha2A receptor
T2 sequence (P08913 whole entry): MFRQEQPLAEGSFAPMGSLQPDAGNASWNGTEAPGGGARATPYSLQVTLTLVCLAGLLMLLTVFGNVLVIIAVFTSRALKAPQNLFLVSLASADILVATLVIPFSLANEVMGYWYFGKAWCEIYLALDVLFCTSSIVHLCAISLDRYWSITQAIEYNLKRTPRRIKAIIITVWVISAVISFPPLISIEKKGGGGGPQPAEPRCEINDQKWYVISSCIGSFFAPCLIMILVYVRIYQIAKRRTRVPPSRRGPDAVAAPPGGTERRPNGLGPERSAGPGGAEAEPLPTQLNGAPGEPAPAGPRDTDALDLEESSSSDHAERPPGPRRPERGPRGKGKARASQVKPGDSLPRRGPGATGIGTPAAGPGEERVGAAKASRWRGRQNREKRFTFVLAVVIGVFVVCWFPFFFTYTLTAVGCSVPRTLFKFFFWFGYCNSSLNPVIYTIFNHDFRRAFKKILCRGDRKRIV

[5] = biological target: T3, 5-hydroxytryptamine receptor 1A (Homo sapiens, UniProt P08908); assay: Inhibition of human 5HT1A receptor
T3 sequence (P08908 whole entry): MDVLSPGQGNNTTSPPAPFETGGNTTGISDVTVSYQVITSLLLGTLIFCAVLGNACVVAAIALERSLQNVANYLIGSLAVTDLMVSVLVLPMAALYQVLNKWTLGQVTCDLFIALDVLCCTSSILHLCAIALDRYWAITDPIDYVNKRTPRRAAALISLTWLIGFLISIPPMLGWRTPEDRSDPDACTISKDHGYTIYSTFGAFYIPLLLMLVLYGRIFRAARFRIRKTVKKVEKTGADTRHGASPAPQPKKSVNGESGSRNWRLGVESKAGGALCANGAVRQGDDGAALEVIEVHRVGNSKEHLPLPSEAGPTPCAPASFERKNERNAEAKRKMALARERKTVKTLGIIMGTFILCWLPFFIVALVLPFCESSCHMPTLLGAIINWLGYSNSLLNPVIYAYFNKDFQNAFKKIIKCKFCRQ

[6] = biological target: T4, Adrenergic receptor alpha-1 (Rattus norvegicus, UniProt P15823+P23944+P43140); assay: Inhibition of rat adrenergic alpha1 receptor
T4 sequence (P15823 whole entry): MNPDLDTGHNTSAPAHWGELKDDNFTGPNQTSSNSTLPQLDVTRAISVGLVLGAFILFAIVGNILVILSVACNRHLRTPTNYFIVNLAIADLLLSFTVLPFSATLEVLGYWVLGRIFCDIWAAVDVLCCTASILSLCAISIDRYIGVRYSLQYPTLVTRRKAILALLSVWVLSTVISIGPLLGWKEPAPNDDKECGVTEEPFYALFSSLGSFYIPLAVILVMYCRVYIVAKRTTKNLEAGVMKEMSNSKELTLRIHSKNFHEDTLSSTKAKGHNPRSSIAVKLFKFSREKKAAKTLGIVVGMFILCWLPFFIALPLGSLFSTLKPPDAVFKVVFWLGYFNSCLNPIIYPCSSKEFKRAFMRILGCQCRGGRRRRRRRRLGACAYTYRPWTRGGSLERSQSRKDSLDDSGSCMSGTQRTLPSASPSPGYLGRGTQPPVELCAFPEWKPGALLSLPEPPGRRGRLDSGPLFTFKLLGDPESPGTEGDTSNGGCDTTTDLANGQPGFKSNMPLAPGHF
T4 sequence (P23944 whole entry): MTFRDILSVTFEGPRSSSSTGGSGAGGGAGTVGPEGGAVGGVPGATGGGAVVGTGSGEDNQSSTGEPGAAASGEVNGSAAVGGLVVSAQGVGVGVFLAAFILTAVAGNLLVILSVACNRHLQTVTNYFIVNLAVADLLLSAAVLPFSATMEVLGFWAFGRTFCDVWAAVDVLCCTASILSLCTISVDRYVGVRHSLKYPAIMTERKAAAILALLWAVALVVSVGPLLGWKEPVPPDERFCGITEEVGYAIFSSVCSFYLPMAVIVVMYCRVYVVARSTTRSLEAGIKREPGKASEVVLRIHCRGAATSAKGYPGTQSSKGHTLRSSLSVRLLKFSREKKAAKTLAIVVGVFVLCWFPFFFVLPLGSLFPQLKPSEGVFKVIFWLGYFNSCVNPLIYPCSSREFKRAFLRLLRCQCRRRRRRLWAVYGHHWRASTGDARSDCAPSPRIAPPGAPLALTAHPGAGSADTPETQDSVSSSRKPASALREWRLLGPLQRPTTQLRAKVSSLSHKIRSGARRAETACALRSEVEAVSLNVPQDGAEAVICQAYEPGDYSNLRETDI
T4 sequence (P43140 whole entry): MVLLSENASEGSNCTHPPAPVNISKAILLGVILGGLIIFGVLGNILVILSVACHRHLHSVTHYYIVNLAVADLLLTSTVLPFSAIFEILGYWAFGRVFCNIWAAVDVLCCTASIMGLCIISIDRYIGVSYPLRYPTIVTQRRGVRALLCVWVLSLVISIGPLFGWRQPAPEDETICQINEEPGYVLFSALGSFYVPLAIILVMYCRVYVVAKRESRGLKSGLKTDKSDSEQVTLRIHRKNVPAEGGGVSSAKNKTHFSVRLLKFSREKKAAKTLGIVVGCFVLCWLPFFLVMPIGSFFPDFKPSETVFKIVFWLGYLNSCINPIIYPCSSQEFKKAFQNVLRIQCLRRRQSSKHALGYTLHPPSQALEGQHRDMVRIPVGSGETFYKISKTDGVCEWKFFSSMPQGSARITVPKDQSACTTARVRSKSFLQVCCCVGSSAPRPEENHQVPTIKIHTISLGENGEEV

[7] = biological target: Sodium-dependent serotonin transporter (Homo sapiens, UniProt P31645); assay: Inhibition of human SERT
Sodium-dependent serotonin transporter, sequence (P31645 whole entry): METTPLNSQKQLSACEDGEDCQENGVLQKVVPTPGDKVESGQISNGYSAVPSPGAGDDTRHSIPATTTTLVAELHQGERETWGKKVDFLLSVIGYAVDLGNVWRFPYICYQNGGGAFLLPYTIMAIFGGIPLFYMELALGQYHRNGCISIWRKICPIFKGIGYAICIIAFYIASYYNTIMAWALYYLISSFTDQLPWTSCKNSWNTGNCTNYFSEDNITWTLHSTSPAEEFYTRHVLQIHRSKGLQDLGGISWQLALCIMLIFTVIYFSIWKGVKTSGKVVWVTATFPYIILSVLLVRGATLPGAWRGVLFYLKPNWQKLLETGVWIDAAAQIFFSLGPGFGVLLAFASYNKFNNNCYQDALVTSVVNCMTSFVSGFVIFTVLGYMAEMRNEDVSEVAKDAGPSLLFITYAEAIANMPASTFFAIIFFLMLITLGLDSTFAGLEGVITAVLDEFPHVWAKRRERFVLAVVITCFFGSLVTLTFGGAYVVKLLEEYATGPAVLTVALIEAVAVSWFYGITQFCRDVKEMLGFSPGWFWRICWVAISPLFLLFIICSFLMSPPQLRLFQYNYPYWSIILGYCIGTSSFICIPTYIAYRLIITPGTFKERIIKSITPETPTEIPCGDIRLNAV

[8] = biological target: T5, 5-hydroxytryptamine receptor 2C (Homo sapiens, UniProt P28335); assay: Inhibition of human 5HT2C receptor
T5 sequence (P28335 whole entry): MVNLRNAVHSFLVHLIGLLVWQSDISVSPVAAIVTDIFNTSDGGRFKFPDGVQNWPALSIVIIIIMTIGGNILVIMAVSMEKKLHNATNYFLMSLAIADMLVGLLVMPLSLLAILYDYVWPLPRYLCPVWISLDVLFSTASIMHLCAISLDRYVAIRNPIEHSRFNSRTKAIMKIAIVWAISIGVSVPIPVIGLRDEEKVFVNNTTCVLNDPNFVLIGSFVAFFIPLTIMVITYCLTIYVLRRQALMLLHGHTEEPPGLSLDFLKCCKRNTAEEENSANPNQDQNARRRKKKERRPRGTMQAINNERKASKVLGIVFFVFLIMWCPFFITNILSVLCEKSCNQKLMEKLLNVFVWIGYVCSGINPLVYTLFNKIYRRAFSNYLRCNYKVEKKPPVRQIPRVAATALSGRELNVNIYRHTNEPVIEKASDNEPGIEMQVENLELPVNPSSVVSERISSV

[9] = biological target: T1, 5-hydroxytryptamine receptor 6; assay: Displacement of [3H]LSD from human 5HT6 receptor expressed in HEK293 cells at 1 uM by liquid scintillation counting; assay type: cell-based

T1 sequence (P50406 whole entry): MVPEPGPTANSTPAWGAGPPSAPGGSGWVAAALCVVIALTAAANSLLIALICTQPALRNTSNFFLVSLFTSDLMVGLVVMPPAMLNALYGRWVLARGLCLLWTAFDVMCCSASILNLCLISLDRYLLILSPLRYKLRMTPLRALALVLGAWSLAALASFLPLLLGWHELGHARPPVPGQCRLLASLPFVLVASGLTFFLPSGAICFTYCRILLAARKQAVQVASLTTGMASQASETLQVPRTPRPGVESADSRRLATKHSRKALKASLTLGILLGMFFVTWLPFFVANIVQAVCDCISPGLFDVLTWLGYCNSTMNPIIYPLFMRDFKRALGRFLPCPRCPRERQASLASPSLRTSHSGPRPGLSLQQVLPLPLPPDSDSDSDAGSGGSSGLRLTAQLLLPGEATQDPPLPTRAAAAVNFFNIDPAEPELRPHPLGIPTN

| SMILES | Activity [1] | Emax [2] | Ki [3] | further results |
| --- | --- | --- | --- | --- |
| CCN(c1ccc2c(c1)C(CCN(C)C)=C(C)C2)S(=O)(=O)c1sc(C)c2cc(Cl)ccc12 | 3% |  |  |  |
| CN(C)CCc1c[nH]c2ccc(NS(=O)(=O)c3ccc4c(Cl)cccc4c3)cc12 |  | 96% |  | EC50 ([2]; read-out: pEC50 (converted)): 0.000295 µM |
| CN(C)CCc1cn(S(=O)(=O)c2ccccc2)c2ccccc12 |  |  | 0.003 µM |  |
| CNc1cc(NS(=O)(=O)c2ccc(N)cc2)nc(NC)n1 |  |  | 0.047 µM |  |
| CC1=C(CCN(C)C)c2cc(S(=O)(=O)Nc3cccc4ccccc34)ccc2C1 | 51% | 95% |  | EC50 ([2]; read-out: EC50): 0.014 µM; IC50 [4]: 1.1 µM; IC50 [5]: > 1 µM |
| CC1=C(CCN2CCCC2)c2cc(NS(=O)(=O)c3c(Cl)nc4sccn34)ccc2C1 | 81% | 37% | 0.017 µM |  |
| CC1=C(CCN2CCCC2)c2cc(NS(=O)(=O)c3cccc4nsnc34)ccc2C1 | 19% |  |  |  |
| CN(C)CCC1=CC(C)(C)c2ccc(NS(=O)(=O)c3c(Cl)nc4sccn34)cc21 | 24% |  |  |  |
| CC1=C(CCN(C)C)c2cc(NS(=O)(=O)c3cccc4ccccc34)ccc2C1 | 78% |  | 0.276 µM |  |
| CC1=C(CCN2CCCC2)c2cc(NS(=O)(=O)c3ccc(N)cc3)ccc2C1 | 63% |  |  |  |
| CN(C)CCC1=CCc2ccc(NS(=O)(=O)c3c(Cl)nc4sccn34)cc21 | 87% | 99% | 0.01 µM | IC50 [6]: > 10 µM; IC50 [7]: > 10 µM; EC50 ([2]; read-out: EC50): 0.0003 µM; IC50 [4]: > 1 µM; IC50 [5]: > 1 µM; IC50 [8]: > 1 µM |
| O=S(=O)(Nc1ccc2c(c1)C(CCN1CCCCC1)=CC2)c1c(Cl)nc2sccn12 | 81% | -58% | 0.031 µM |  |
| CC1=C(CCN2CCCC2)c2cc(NS(=O)(=O)c3sc4ccc(Cl)cc4c3C)ccc2C1 |  | 78% |  | Activity [9]: 100% |
| CC1=C(CCN(C)C)c2cc(NS(=O)(=O)c3ccc(N)cc3)ccc2C1 | 4% |  |  |  |
| CC1=C(CCN(C)C)c2cc(NS(=O)(=O)c3c(Cl)nc4sccn34)ccc2C1 |  | 98% | 0.0045 µM | IC50 [6]: > 10 µM; IC50 [7]: > 10 µM; EC50 ([2]; read-out: EC50): 0.0009 µM; Activity [9]: 100%; IC50 [4]: > 1 µM; IC50 [5]: > 1 µM; IC50 [8]: 1.13 µM |
| Cc1c(S(=O)(=O)Nc2ccc3c(c2)C(CCN(C)C)=CC3(C)C)sc2ccc(Cl)cc12 | 2% |  |  |  |
| CC1=C(CCN(C)C)c2cc(NS(=O)(=O)c3cccc4nsnc34)ccc2C1 | 16% |  |  |  |
| CC1=C(CCN(C)C)c2cc(NS(=O)(=O)c3ccc4ccccc4c3)ccc2C1 | 71% | 98% |  | EC50 ([2]; read-out: EC50): 0.0032 µM; IC50 [4]: > 1 µM; IC50 [5]: > 1 µM |
| CC1=C(CCN(C)C)c2cc(NS(=O)(=O)c3csc4ccccc34)ccc2C1 | 88% | 101% | 0.053 µM | EC50 ([2]; read-out: EC50): 0.0003 µM; IC50 [4]: 0.7 µM; IC50 [5]: 1.14 µM |
